Test results from ChEMBL document CHEMBL2321820, “Discovery of HSD-621 as a Potential Agent for the Treatment of Type 2 Diabetes” (ACS Med Chem Lett, 2013).

How the values were obtained:
[1] = test system: Mus musculus; test: Ex vivo inhibition of 11beta-HSD1 in C57B16 mouse epididymal fat assessed as conversion of [3H]-cortisone to [3H]-cortisol at 10 mg/kg, po after 5 hrs by HPLC analysis relative to vehicle-treated control; format: functional
Method in brief: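 Mice were dosed orally at 10 mg/kg. Epididymal fat was collected 5 h after dosing for the ex vivo readout.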

[2] = Half life in mouse liver microsomes; format: ADME, Microsome
[3] = molecular target: T1, 11-beta-hydroxysteroid dehydrogenase 1 (Mus musculus, UniProt P50172); test: Inhibition of mouse 11beta-HSD1 expressed in CHO cells […] incubated for 30 mins prior to substrate addition measured after 120 mins by chemiluminescence assay in presence of 10% human serum; format: cell-based
Method in brief: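 Cell-based assay with 10% (v/v) human serum in the culture medium. Run in duplicate, with 11-point 2-fold dilutions giving the IC50. Lower threshold was 10 nM.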

[4] = molecular target: T1, 11-beta-hydroxysteroid dehydrogenase 1; test: Inhibition of mouse 11beta-HSD1 expressed in CHO cells […] incubated for 30 mins prior to substrate addition measured after 120 mins by chemiluminescence assay; format: cell-based
Method in brief: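 Cell-based assay run in duplicate. Compounds were tested as 11-point 2-fold dilutions, and IC50 was derived. Lower assay threshold was 10 nM.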

[5] = Half life in human liver microsomes; format: ADME, Microsome
[6] = molecular target: 11-beta-hydroxysteroid dehydrogenase 1 (Homo sapiens, UniProt P28845); test: Inhibition of human 11beta-HSD1 expressed in CHO cells using cortisone as substrate incubated for 30 mins prior to substrate addition measured after 120 mins by chemiluminescence assay
[7] = Oral bioavailability in C57B6 mouse at 10 mg/kg; format: ADME, organism-based; settings: in vivo
Method in brief: (§1)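 Male C57B6 mice. IV dose of 2 mg/kg in 50% DMSO/50% PEG200. Oral dose of 10 mg/kg in 2% Tween/0.5% methyl cellulose in water. Values are PK parameters from the iv and po arms.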

[8] = AUC in C57B6 mouse at 10 mg/kg, po; format: ADME, organism-based; parameters: dose 10 mg/kg, route oral; settings: plasma; method in brief: as §1
[9] = Tmax in C57B6 mouse at 10 mg/kg, po; format: ADME, organism-based; parameters: dose 10 mg/kg, route oral; settings: in vivo; method in brief: as §1
[10] = Cmax in C57B6 mouse at 10 mg/kg, po; format: ADME, organism-based; parameters: dose 10 mg/kg, route oral; settings: in vivo; method in brief: as §1
[11] = Half life in C57B6 mouse at 2 mg/kg, iv; format: ADME, organism-based; parameters: dose 2 mg/kg, route intravenous; settings: in vivo; method in brief: as §1
[12] = AUC in C57B6 mouse at 2 mg/kg, iv; format: ADME, organism-based; parameters: dose 2 mg/kg, route intravenous; settings: plasma; method in brief: as §1
[13] = Volume of distribution at steady state in C57B6 mouse at 2 mg/kg, iv; format: ADME, organism-based; parameters: dose 2 mg/kg, route intravenous; settings: in vivo, read-out: Vdss; method in brief: as §1
[14] = Clearance in C57B6 mouse at 2 mg/kg, iv; format: ADME, organism-based; parameters: dose 2 mg/kg, route intravenous; settings: in vivo; method in brief: as §1
[15] = molecular target: T2, 11-beta-hydroxysteroid dehydrogenase type 2 (Homo sapiens, UniProt P80365); test: Inhibition of human 11beta-HSD2 expressed in CHO cells using […] as substrate incubated for 30 mins prior to substrate addition measured after 120 mins by scintillation counting analysis; format: cell-based
T2 sequence (P80365 whole entry): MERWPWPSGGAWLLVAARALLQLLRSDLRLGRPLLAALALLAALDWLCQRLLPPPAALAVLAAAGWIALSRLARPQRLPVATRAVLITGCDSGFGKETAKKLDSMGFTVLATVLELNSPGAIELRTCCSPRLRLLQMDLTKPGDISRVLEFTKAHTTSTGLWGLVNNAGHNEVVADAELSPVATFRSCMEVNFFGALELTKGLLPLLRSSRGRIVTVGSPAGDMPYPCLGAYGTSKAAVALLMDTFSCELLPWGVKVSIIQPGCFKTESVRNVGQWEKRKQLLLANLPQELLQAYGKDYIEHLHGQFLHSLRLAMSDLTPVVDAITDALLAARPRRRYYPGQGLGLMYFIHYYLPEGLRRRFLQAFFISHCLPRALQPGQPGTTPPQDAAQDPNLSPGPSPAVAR

[16] = molecular target: Cytochrome P450 2C9 (Homo sapiens, UniProt P11712); test: Inhibition of CYP2C9 (unknown origin); format: ADME
[17] = Half life in C57B6 mouse at 10 mg/kg, po; format: ADME, organism-based; parameters: dose 10 mg/kg, route oral; settings: in vivo; method in brief: as §1
[18] = species on record: Mus musculus; test: Toxicity in C57B6 DIO mouse assessed as body weight gain at after 31 days; settings: in vivo, po, 744 h

T1 sequence (P50172 whole entry): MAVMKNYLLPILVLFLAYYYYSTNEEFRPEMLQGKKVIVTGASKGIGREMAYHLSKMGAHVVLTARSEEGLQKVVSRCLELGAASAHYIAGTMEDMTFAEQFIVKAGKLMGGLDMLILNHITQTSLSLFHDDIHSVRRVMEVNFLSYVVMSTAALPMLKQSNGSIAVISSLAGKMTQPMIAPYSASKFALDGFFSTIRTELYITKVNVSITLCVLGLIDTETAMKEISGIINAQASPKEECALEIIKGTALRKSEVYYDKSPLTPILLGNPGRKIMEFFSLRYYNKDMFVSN
11-beta-hydroxysteroid dehydrogenase 1 (Homo sapiens, UniProt P28845), sequence (P28845 whole entry): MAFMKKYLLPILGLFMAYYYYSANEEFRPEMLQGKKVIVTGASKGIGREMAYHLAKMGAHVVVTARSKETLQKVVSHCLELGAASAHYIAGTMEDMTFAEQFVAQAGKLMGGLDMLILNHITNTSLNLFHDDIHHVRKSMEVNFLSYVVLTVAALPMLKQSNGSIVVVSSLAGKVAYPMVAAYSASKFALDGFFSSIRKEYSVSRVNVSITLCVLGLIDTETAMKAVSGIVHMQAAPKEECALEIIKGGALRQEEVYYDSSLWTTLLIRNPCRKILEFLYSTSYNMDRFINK
Cytochrome P450 2C9, sequence (P11712 whole entry): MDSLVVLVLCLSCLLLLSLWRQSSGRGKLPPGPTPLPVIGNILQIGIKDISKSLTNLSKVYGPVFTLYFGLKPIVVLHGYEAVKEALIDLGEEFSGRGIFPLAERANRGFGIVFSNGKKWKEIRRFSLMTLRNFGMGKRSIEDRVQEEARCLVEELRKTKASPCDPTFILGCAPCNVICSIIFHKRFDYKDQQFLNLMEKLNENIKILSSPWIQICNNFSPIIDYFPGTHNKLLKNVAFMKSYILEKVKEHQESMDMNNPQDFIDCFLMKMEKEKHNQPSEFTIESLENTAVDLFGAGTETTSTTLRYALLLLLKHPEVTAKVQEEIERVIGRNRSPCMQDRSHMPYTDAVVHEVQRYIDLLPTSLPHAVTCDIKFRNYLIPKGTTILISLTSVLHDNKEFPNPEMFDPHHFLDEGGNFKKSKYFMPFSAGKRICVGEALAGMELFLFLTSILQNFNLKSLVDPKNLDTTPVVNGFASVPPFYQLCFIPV

| Structure (SMILES) | inhibition in vivo at 10 mg/kg [1] [%] | half-life [2] [min] | IC50 [3] [nM] | IC50 [4] [nM] | half-life [5] [min] | IC50 [6] [nM] | also measured |
| --- | --- | --- | --- | --- | --- | --- | --- |
| C[C@@H]1CN(c2ccc(F)cc2C(F)(F)F)CCN1S(=O)(=O)c1cn(C)c(C(C)(O)C(F)(F)F)n1 (some centres not stated) | 33 | 30 | 18 | 77 | 10 |  |  |
| C[C@@H]1CN(c2ccc(F)cc2C(F)(F)F)CCN1S(=O)(=O)c1nc(C(C)(O)C(F)(F)F)n(C)n1 (some centres not stated) | 38 | 23 | 1390 | 165 | 10 |  |  |
| C[C@@H]1CN(c2ccc(F)cc2C(F)(F)F)CCN1S(=O)(=O)c1ccc(C(C)(O)C(F)(F)F)s1 (some centres not stated) | 44 | 17 | 10 | 10 | > 30 | 15 |  |
| C[C@@H]1CN(c2ccc(F)cc2C(F)(F)F)CCN1S(=O)(=O)c1ccc([C@@](C)(O)C(F)(F)F)s1 | 80 | 17 | 10 | 10 | > 30 | 17 | bioavailability [7]: 19%; AUC [8]: 3400 ng·h/mL; Tmax [9]: 30 min; Cmax [10]: 449 ng/mL; half-life [11]: 570 min; AUC [12]: 3590 ng·h/mL; Vd [13]: 5.8 L/kg; clearance [14]: 9 mL/min/kg; IC50 [15]: > 100000 nM |
| C[C@@H]1CN(c2ccc(F)cc2C(F)(F)F)CCN1S(=O)(=O)c1ccc([C@](C)(O)C(F)(F)F)s1 | 5 | > 30 | 10 | 10 | > 30 | 10 |  |
| C[C@@H]1CN(c2ccc(C(N)=O)cc2C(F)(F)F)CCN1S(=O)(=O)c1ccc([C@@](C)(O)C(F)(F)F)s1 | 87 | 17 |  |  | 17 |  | inhibition (INH) [16]: Active |
| C[C@@H]1CN(c2ccc(C(N)=O)cc2C(F)(F)F)CCN1S(=O)(=O)c1ccc([C@](C)(O)C(F)(F)F)s1 | 86 | 17 |  |  | 10 |  | inhibition (INH) [16]: Active |
| C[C@@H]1CN(c2ccc(F)cc2C(F)(F)F)CCN1S(=O)(=O)c1ccc([C@@](O)(C(N)=O)C(F)(F)F)cc1 | < 10 | 30 | 48 | 40 | 10 |  |  |
| C[C@@H]1CN(c2ccc(F)cc2C(F)(F)F)CCN1S(=O)(=O)c1ccc([C@](O)(C(N)=O)C(F)(F)F)cc1 | < 10 | 30 | 41 | 20 | 27 |  |  |
| C[C@@H]1CN(c2ccc(F)cc2C(F)(F)F)CCN1S(=O)(=O)c1cccc([C@@](O)(C(N)=O)C(F)(F)F)c1 | 82 | 30 | 10 | 10 | 18 | 23 | bioavailability [7]: 46%; half-life [17]: 168 min; AUC [8]: 14000 ng·h/mL; Tmax [9]: 120 min; Cmax [10]: 1550 ng/mL; half-life [11]: 252 min; AUC [12]: 6130 ng·h/mL; Vd [13]: 1.8 L/kg; clearance [14]: 5.4 mL/min/kg; IC50 [15]: > 100000 nM |
| C[C@@H]1CN(c2ccc(F)cc2C(F)(F)F)CCN1S(=O)(=O)c1cccc([C@](O)(C(N)=O)C(F)(F)F)c1 | 38 | < 2 | 10 | 10 | < 2 | 51 |  |
| C[C@@H]1CN(c2ccc(F)cc2C(F)(F)F)CCN1S(=O)(=O)c1ncc([C@@](O)(C(N)=O)C(F)(F)F)s1 | 83 | 18 |  |  | 21 |  |  |
| C[C@@H]1CN(c2ccc(F)cc2C(F)(F)F)CCN1S(=O)(=O)c1ncc([C@](O)(C(N)=O)C(F)(F)F)s1 | 17 | > 30 |  |  | 19 |  |  |
| C[C@@H]1CN(c2ccc(F)cc2C(F)(F)F)CCN1S(=O)(=O)c1ccc([C@](O)(C(N)=O)C(F)(F)F)s1 | 50 | 18 | 10 | 10 | 18 | 145 |  |
| C[C@@H]1CN(c2ccc(F)cc2C(F)(F)F)CCN1S(=O)(=O)c1ccc(C(O)(c2nnc[nH]2)C(F)(F)F)s1 (some centres not stated) | 57 | 26 |  |  |  |  |  |
| CN(CCOc1ccc(CC2SC(=O)NC2=O)cc1)c1ccccn1 (configuration not stated) [ROSIGLITAZONE] |  |  |  |  |  |  | Activity [18]: Non-toxic |
